Experimental data as given in ChEMBL document CHEMBL4689842, “EUbOPEN Chemogenomics Library wave 1” (2021).

System: Fibroblast
Test: Multiplex assay against human fibroblast
Format: toxicity, cell-based
How it was run: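 Cells stained live at seeding with Hoechst33342, BioTracker Green Microtubule Cytoskeleton Dye, MitoTracker Red and Annexin V Alexa Fluor 680 were imaged on a CQ1 microscope at 37°C and 5% CO2 after compound addition. Their classification by CellPathfinder machine-learning gating ran from Hoechst high-intensity objects versus normal cells, to healthy, pyknosed or fragmented nuclei among normal cells, to mitotic or apoptotic among pyknosed cells. Tubulin, mitochondrial-mass and membrane-permeability phenotypes are per cents of healthy-nucleus cells.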

[1] = 12 h, 1 µM, compound concentration 1 uM, replicate 1
[2] = 12 h, 1 µM, compound concentration 1 uM, replicate 2
[3] = 12 h, 10 µM, compound concentration 10 uM, replicate 1
[4] = 12 h, 10 µM, compound concentration 10 uM, replicate 2
[5] = 24 h, 1 µM, compound concentration 1 uM, replicate 1
[6] = 24 h, 1 µM, compound concentration 1 uM, replicate 2
[7] = 24 h, 10 µM, compound concentration 10 uM, replicate 1
[8] = 24 h, 10 µM, compound concentration 10 uM, replicate 2
[9] = 48 h, 1 µM, compound concentration 1 uM, replicate 1
[10] = 48 h, 1 µM, compound concentration 1 uM, replicate 2
[11] = 48 h, 10 µM, compound concentration 10 uM, replicate 1
[12] = 48 h, 10 µM, compound concentration 10 uM, replicate 2

O=C1NC(=O)C(c2cnc3ccccn23)=C1c1cn2c3c(cc(F)cc13)CN(C(=O)N1CCCCC1)CC2 [LY-2090314]
Population Apoptotic (%) [1]: 60% | Population Fragmented Nuclei (%) [1]: 16% | Population Healthy Nuclei (%) [1]: 32% | Population Hoechst High Intensity Objects (%) [1]: 11% | Population Membrane Permeable-Phenotype (%) [1]: 29% | Population Mitochondria Different-Phenotype (%) [1]: 22% | Population Mitotic Cells (%) [1]: 40% | Population Normal (%) [1]: 88% | Population Pyknosed Nuclei (%) [1]: 51% | Population Tubulin-Different-Phenotype (%) [1]: 89% | Total Cell Count [1]: 166 | Population Apoptotic (%) [2]: 80% | Population Fragmented Nuclei (%) [2]: 3% | Population Healthy Nuclei (%) [2]: 87% | Population Hoechst High Intensity Objects (%) [2]: 12% | Population Membrane Permeable-Phenotype (%) [2]: 6% | Population Mitochondria Different-Phenotype (%) [2]: 16% | Population Mitotic Cells (%) [2]: 20% | Population Normal (%) [2]: 87% | Population Pyknosed Nuclei (%) [2]: 9% | Population Tubulin-Different-Phenotype (%) [2]: 22% | Total Cell Count [2]: 85 | Population Apoptotic (%) [3]: 61% | Population Fragmented Nuclei (%) [3]: 23% | Population Healthy Nuclei (%) [3]: 31% | Population Hoechst High Intensity Objects (%) [3]: 6% | Population Membrane Permeable-Phenotype (%) [3]: 50% | Population Mitochondria Different-Phenotype (%) [3]: 26% | Population Mitotic Cells (%) [3]: 38% | Population Normal (%) [3]: 93% | Population Pyknosed Nuclei (%) [3]: 44% | Population Tubulin-Different-Phenotype (%) [3]: 86% | Total Cell Count [3]: 101 | Population Apoptotic (%) [4]: 100% | Population Fragmented Nuclei (%) [4]: 9% | Population Healthy Nuclei (%) [4]: 74% | Population Hoechst High Intensity Objects (%) [4]: 10% | Population Membrane Permeable-Phenotype (%) [4]: 40% | Population Mitochondria Different-Phenotype (%) [4]: 96% | Population Mitotic Cells (%) [4]: 0% | Population Normal (%) [4]: 89% | Population Pyknosed Nuclei (%) [4]: 16% | Population Tubulin-Different-Phenotype (%) [4]: 96% | Total Cell Count [4]: 63 | Population Apoptotic (%) [5]: 64% | Population Fragmented Nuclei (%) [5]: 25% | Population Healthy Nuclei (%) [5]: 36% | Population Hoechst High Intensity Objects (%) [5]: 7% | Population Membrane Permeable-Phenotype (%) [5]: 26% | Population Mitochondria Different-Phenotype (%) [5]: 17% | Population Mitotic Cells (%) [5]: 35% | Population Normal (%) [5]: 92% | Population Pyknosed Nuclei (%) [5]: 38% | Population Tubulin-Different-Phenotype (%) [5]: 86% | Total Cell Count [5]: 156 | Population Apoptotic (%) [6]: 80% | Population Fragmented Nuclei (%) [6]: 4% | Population Healthy Nuclei (%) [6]: 87% | Population Hoechst High Intensity Objects (%) [6]: 13% | Population Membrane Permeable-Phenotype (%) [6]: 7% | Population Mitochondria Different-Phenotype (%) [6]: 22% | Population Mitotic Cells (%) [6]: 20% | Population Normal (%) [6]: 86% | Population Pyknosed Nuclei (%) [6]: 8% | Population Tubulin-Different-Phenotype (%) [6]: 18% | Total Cell Count [6]: 82 | Population Apoptotic (%) [7]: 70% | Population Fragmented Nuclei (%) [7]: 24% | Population Healthy Nuclei (%) [7]: 34% | Population Hoechst High Intensity Objects (%) [7]: 11% | Population Membrane Permeable-Phenotype (%) [7]: 41% | Population Mitochondria Different-Phenotype (%) [7]: 58% | Population Mitotic Cells (%) [7]: 29% | Population Normal (%) [7]: 88% | Population Pyknosed Nuclei (%) [7]: 41% | Population Tubulin-Different-Phenotype (%) [7]: 87% | Total Cell Count [7]: 102 | Population Apoptotic (%) [8]: 81% | Population Fragmented Nuclei (%) [8]: 11% | Population Healthy Nuclei (%) [8]: 64% | Population Hoechst High Intensity Objects (%) [8]: 4% | Population Membrane Permeable-Phenotype (%) [8]: 37% | Population Mitochondria Different-Phenotype (%) [8]: 96% | Population Mitotic Cells (%) [8]: 18% | Population Normal (%) [8]: 95% | Population Pyknosed Nuclei (%) [8]: 24% | Population Tubulin-Different-Phenotype (%) [8]: 96% | Total Cell Count [8]: 72 | Population Apoptotic (%) [9]: 79% | Population Fragmented Nuclei (%) [9]: 36% | Population Healthy Nuclei (%) [9]: 22% | Population Hoechst High Intensity Objects (%) [9]: 6% | Population Membrane Permeable-Phenotype (%) [9]: 14% | Population Mitochondria Different-Phenotype (%) [9]: 25% | Population Mitotic Cells (%) [9]: 20% | Population Normal (%) [9]: 93% | Population Pyknosed Nuclei (%) [9]: 41% | Population Tubulin-Different-Phenotype (%) [9]: 85% | Total Cell Count [9]: 127 | Population Apoptotic (%) [10]: 75% | Population Fragmented Nuclei (%) [10]: 55% | Population Healthy Nuclei (%) [10]: 29% | Population Hoechst High Intensity Objects (%) [10]: 8% | Population Membrane Permeable-Phenotype (%) [10]: 26% | Population Mitochondria Different-Phenotype (%) [10]: 26% | Population Mitotic Cells (%) [10]: 25% | Population Normal (%) [10]: 91% | Population Pyknosed Nuclei (%) [10]: 15% | Population Tubulin-Different-Phenotype (%) [10]: 69% | Total Cell Count [10]: 86 | Population Apoptotic (%) [11]: 73% | Population Fragmented Nuclei (%) [11]: 28% | Population Healthy Nuclei (%) [11]: 25% | Population Hoechst High Intensity Objects (%) [11]: 15% | Population Membrane Permeable-Phenotype (%) [11]: 28% | Population Mitochondria Different-Phenotype (%) [11]: 57% | Population Mitotic Cells (%) [11]: 26% | Population Normal (%) [11]: 84% | Population Pyknosed Nuclei (%) [11]: 46% | Population Tubulin-Different-Phenotype (%) [11]: 71% | Total Cell Count [11]: 97 | Population Apoptotic (%) [12]: 93% | Population Fragmented Nuclei (%) [12]: 10% | Population Healthy Nuclei (%) [12]: 61% | Population Hoechst High Intensity Objects (%) [12]: 16% | Population Membrane Permeable-Phenotype (%) [12]: 5% | Population Mitochondria Different-Phenotype (%) [12]: 85% | Population Mitotic Cells (%) [12]: 6% | Population Normal (%) [12]: 83% | Population Pyknosed Nuclei (%) [12]: 27% | Population Tubulin-Different-Phenotype (%) [12]: 85% | Total Cell Count [12]: 66
